ChEMBL document CHEMBL1125114, “Cardiotonic agents. 6. Histamine analogues as potential cardiovascular selective H2 agonists” (J Med Chem, 1990)
“And” between values parts separate entries of the source, which are not always exact repeats. Identical values can stand only once. Each block holds one compound with its values, some of them ahead of it. The source made the active and inactive calls. No cut-off for these calls is given here.

Key:
[1] = species: Mustela putorius furo; assay: In vitro inotropy blocking studies in ferret papillary muscle in the presence of 100 uM nadolol; B-Blocked; type: functional, tissue-based; conditions: Muscle tissue
Summary of the method: (§1)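 Ferret papillary muscle dose-response repeated in the presence of 100 μM nadolol. A rise of at least 1 order of magnitude in the measured C20 was scored as a blocked inotropic response.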

[2] = species: Mustela putorius furo; assay: (§2) In vitro inotropy blocking studies in ferret papillary muscle in the presence of 10 uM cimetidine; B-Blocked; type: functional, tissue-based; conditions: Muscle tissue
[3] = Concentration which gives 20% increase in the force contraction in ferret papillary muscle; type: functional, Mustela putorius furo, Muscle tissue
Summary of the method: (§3)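 Isolated ferret papillary muscle, force of contraction recorded over a dose-response range. C20 = concentration giving a 20% increase in contractile force. Single experiments reported individually; with three or more runs, mean and range given.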

[4] = species: Mustela putorius furo; assay: Concentration of compound which gives 20% increase in the force contraction in ferret papillary muscle;NR- Not reached; type: functional, tissue-based; conditions: Muscle tissue
Summary of the method: (§4)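 Ferret papillary muscle force of contraction. C20 is the concentration giving a 20% increase in force. Values come from individual experiments; where three or more runs were done, the mean and range are given. NR means not reached.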

[5] = species: Mustela putorius furo; assay: Concentration of compound which gives 20% increase in the force contraction in ferret papillary muscle; NR-Not reached; type: functional, tissue-based; conditions: Muscle tissue; summary of the method: as §3
[6] = species: Mustela putorius furo; assay: (§5) In vitro inotropy blocking studies in ferret papillary muscle in the presence of 100 uM nadolol; NB-Not Blocked; type: functional, tissue-based; conditions: Muscle tissue; summary of the method: as §1
[7] = species: Mustela putorius furo; assay: as §2; type: functional, tissue-based; conditions: Muscle tissue; remark: listed apart in the source
Summary of the method: (§6)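 Ferret papillary muscle dose-response repeated in the presence of antagonist (cimetidine). A rise of at least 1 order of magnitude in the measured C20 was scored as a blocked inotropic response.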

[8] = test system: Rattus norvegicus; assay: In vivo effect on gastric acid secretion in rat was determined after subcutaneous administration; type: functional; conditions: Stomach, sc
Summary of the method: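 Rats, subcutaneous dosing, gastric acid secretion measured by the method of Hagiwara and co-workers. ED50 = dose giving a 50% increase in acid secretion over control. Mean ± SEM of three separate dose-response determinations.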

[9] = species: Cavia porcellus; assay: In vitro chronotropic effect of histamine at 5 ug/mL in guinea pig atrium; type: functional; conditions: Cardiac atrium
Summary of the method: (§7)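 Spontaneously beating guinea pig right atria. Value is the concentration giving 50% of the chronotropic effect of histamine at 5 μg/mL, taken from dose-response curves. Reported as mean ± SEM of three separate dose-response determinations. Response sensitivity checked with cimetidine.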

[10] = Concentration of compound which gives 20% increase in the force contraction in ferret papillary muscle.; type: functional, Mustela putorius furo, Muscle tissue; summary of the method: as §4
[11] = species: Cavia porcellus; assay: In vitro contractile response of histamine at 0.5 ug/mL in guinea pig ileum; type: functional
Summary of the method: (§8)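 Isolated guinea pig ileum, H1 activity. Value is the concentration giving 50% of the contractile response of histamine at 0.5 μg/mL, taken from dose-response curves. Reported as mean ± SEM of three separate dose-response determinations. Response sensitivity checked with mepyramine.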

[12] = dp/dt value of the compound; type: functional
Summary of the method: (§9)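 Pentobarbital-anesthetized guinea pigs with stomach ligated to contain gastric fluid. After 30 min stabilization, blood pressure, heart rate, LVEDP and LV dP/dtmax were recorded at 1-min intervals. Compound given by iv infusion for 60 min, then monitored 10 min more. Gastric contents were titrated against 0.1 N NaOH. Value is the average maximum % change from control in the 10 min after infusion, mean ± SEM.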

[13] = test system: Cavia porcellus; assay: In vivo percent change in air way overflow in guinea pig was determined at a dose of 10 mg/kg/hr; type: functional
[14] = test system: Cavia porcellus; assay: In vivo percent change in total acid secretion in guinea pig was determined at a dose of 10 mg/kg/hr; type: functional; summary of the method: as §9
[15] = dP/dt value of the compound; type: functional; parameters: unit not given here
[16] = test system: Cavia porcellus; assay: In vivo percent change in heart rate in guinea pig was determined at a dose of 10 mg/kg/hr; type: functional; summary of the method: as §9
[17] = test system: Cavia porcellus; assay: In vivo percent change in mean arterial pressure in guinea pig was determined at a dose of 10 mg/kg/hr; type: functional, Artery; summary of the method: as §9
[18] = species: Cavia porcellus; assay: Chronotropic effect of histamine at 5 ug/mL in guinea pig atrium; NR-Not reached; type: functional, Cardiac atrium
[19] = species: Mustela putorius furo; assay: as §5; type: functional, tissue-based; conditions: Muscle tissue; remark: listed apart in the source
Summary of the method: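 Ferret papillary muscle inotropic dose-response curves repeated in the presence of each antagonist (nadolol at 100 μM). A rise in C20 of at least one order of magnitude was scored as a blocked response.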

[20] = species: Cavia porcellus; assay: Contractile response of histamine at 0.5 ug/mL in guinea pig ileum; type: functional; summary of the method: as §8
[21] = test system: Rattus norvegicus; assay: In vivo effect on gastric acid secretion in rat was determined after subcutaneous administration; NC-No change; type: functional, organism-based; conditions: Stomach
Summary of the method: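 Rats, subcutaneous dosing, gastric acid secretion stimulation. ED50 is the dose giving a 50% increase in acid secretion over control. Reported as mean ± SEM of three separate dose-response determinations.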

[22] = test system: Cavia porcellus; assay: In vivo percent change in total acid secretion in guinea pig was determined at a dose of 30 mg/kg/h; type: functional; summary of the method: as §9
[23] = test system: Cavia porcellus; assay: In vivo percent change in heart rate in guinea pig was determined at a dose of 30 mg/kg/h; type: functional; summary of the method: as §9
[24] = test system: Cavia porcellus; assay: In vivo percent change in airway overflow in guinea pig was determined at a dose of 30 mg/kg/h; type: functional
[25] = species: Cavia porcellus; assay: Chronotropic effect of histamine at 5 ug/mL in guinea pig atrium; type: functional, Cardiac atrium; summary of the method: as §7
[26] = species: Mustela putorius furo; assay: In vitro inotropy blocking studies in ferret papillary muscle in the presence of 10 uM cimetidine; NB-Not Blocked; type: functional, tissue-based; conditions: Muscle tissue; summary of the method: as §6
[27] = test system: Cavia porcellus; assay: In vivo percent change airway overflow in guinea pig was determined at a dose of 75 mg/kg/h; type: functional
[28] = test system: Cavia porcellus; assay: In vivo percent change in mean arterial pressure in guinea pig was determined at a dose of 75 mg/kg/h; type: functional, Artery; summary of the method: as §9
[29] = test system: Cavia porcellus; assay: In vivo percent change total acid secretion in guinea pig was determined at a dose of 75 mg/kg/h; type: functional; summary of the method: as §9
[30] = test system: Cavia porcellus; assay: In vivo percent change in heart rate in guinea pig was determined at a dose of 75 mg/kg/h; type: functional; summary of the method: as §9
[31] = test system: Cavia porcellus; assay: In vivo percent change in total acid secretion in guinea pig was determined at a dose of 1 mg/kg/h; type: functional
[32] = test system: Cavia porcellus; assay: In vivo percent change in heart rate in guinea pig was determined at a dose of 1 mg/kg/h; type: functional
[33] = test system: Cavia porcellus; assay: In vivo percent change in airway overflow in guinea pig was determined at a dose of 1 mg/kg/h; type: functional
[34] = test system: Cavia porcellus; assay: In vivo percent change in mean arterial pressure in guinea pig was determined at a dose of 1 mg/kg/h; type: functional, Artery
[35] = test system: Cavia porcellus; assay: In vivo percent change in total acid secretion in guinea pig was determined at a dose of 7.5 mg/kg/h; type: functional
[36] = test system: Cavia porcellus; assay: In vivo percent change in airway overflow in guinea pig was determined at a dose of 7.5 mg/kg/h; type: functional
[37] = test system: Cavia porcellus; assay: In vivo percent change in heart rate in guinea pig was determined at a dose of 7.5 mg/kg/h; type: functional
[38] = test system: Cavia porcellus; assay: In vivo percent change in mean arterial pressure in guinea pig was determined at a dose of 7.5 mg/kg/h; type: functional, Artery
[39] = species: Mustela putorius furo; assay: In vitro inotropy blocking studies in ferret papillary muscle in the presence of 100 uM nadolol; Blocked; type: functional, tissue-based; conditions: Muscle tissue; summary of the method: as §1
[40] = Cavia porcellus, Ileum, read-out: EC50

SMILES: CCN(CCc1c[nH]cn1)C(C)CCc1ccc(O)cc1 (centres undefined)
Activity [1]: Blocked
Activity [2]: Blocked
C20 [3]: 4 uM l-1 and 6 uM l-1

SMILES: NC(C/C=C/c1ccccc1)CCc1c[nH]cn1 (centres undefined)
C20 [4]: Not reached

SMILES: CCCN(CCc1c[nH]cn1)C(C)CCc1ccc(O)cc1 (centres undefined)
Activity [1]: Blocked
Activity [2]: Blocked
C20 [3]: 4.9 uM l-1

SMILES: Cc1[nH]cnc1CCNCCNC(=O)c1ccncc1
C20 [5]: Not reached

SMILES: COc1ccc(CCNCCc2c[nH]cn2)cc1OC
Activity [1]: Blocked
Activity [2]: Blocked

SMILES: NCCc1c[nH]cn1 [HISTAMINE]
Activity [6]: inactive
Activity [7]: Active
ED50 [8]: 2.7 mg/kg
EC50 [9]: 0.98 µM
C20 [10]: 0.42 uM l-1
EC50 [11]: 0.24 µM
dP/dt [12]: 132

SMILES: O=C(c1ccccc1)N1CCC(NCCc2c[nH]cn2)CC1
C20 [3]: >27 uM l-1

SMILES: c1ccc2c3c(ccc2c1)C(NCCc1c[nH]cn1)CCC3 (centres undefined)
C20 [3]: >10 uM l-1

EC50 [18]: Not reached
EC50 [20]: 165 uM l-1
SMILES: CN(CCc1c[nH]cn1)Cc1ccco1
Change [13]: 51%
ED50 [8]: 15.3 mg/kg
Activity [2]: Blocked
C20 [3]: 6.7 uM l-1
Change [14]: 221%
dP/dt [15]: -6
Change [16]: -8%
Change [17]: -22%
Activity [19]: Not blocked

SMILES: NC(C/C=C/c1ccccc1)Cc1c[nH]cn1 (centres undefined)
ED50 [21]: inactive
Change [22]: 169%
Change [23]: 5%
Activity [2]: Blocked
C20 [3]: 13 uM l-1
Change [24]: 45%
dP/dt [15]: 68
Activity [19]: Not blocked
EC50 [20, 40]: 7.23 µM
EC50 [25]: 184 uM l-1

SMILES: Cc1[nH]cnc1CCNCCNC(=O)N1CCOCC1
C20 [3]: >90 uM l-1

SMILES: CC(CCc1ccc(O)cc1)NCCc1c[nH]cn1 (centres undefined)
Activity [1]: Blocked
Activity [26]: Not blocked
C20 [3]: 2 uM l-1 and 5 uM l-1

SMILES: CCCCCCCN(C)CCc1c[nH]cn1
C20 [10]: >57 uM l-1

SMILES: Cc1[nH]cnc1CCNCCNC(=O)c1ccccc1
C20 [3]: 27 uM l-1

SMILES: CCCCCCCNCCc1c[nH]cn1
Activity [6]: Not blocked
Activity [7]: Blocked
ED50 [8]: 10.7 mg/kg
Change [27]: 150%
Change [28]: 15%
Change [29]: 220%
C20 [10]: 1 uM l-1
Change [30]: 14%
dP/dt [12]: 155
EC50 [20, 40]: 7.88 µM
EC50 ([25]; Cavia porcellus, Cardiac atrium, read-out: EC50): 71 µM

SMILES: CC(=O)NCCNCCc1c[nH]cn1
C20 [3]: 46 uM l-1 and 85 uM l-1

SMILES: Cc1[nH]cnc1CCNCCNC(=O)c1ccc(NS(C)(=O)=O)cc1
C20 [3]: 20 uM l-1 and 40 uM l-1

EC50 [9]: 4.6 µM
EC50 [11]: 10.4 µM
SMILES: CN(C)CCCSC(=N)N [DIMAPRIT]
ED50 [8]: 3.1 mg/kg
Change [31]: 91%
Activity [2]: Blocked
dP/dt [15]: 93
Activity [19]: Not blocked
Change [32]: 19%
Change [33]: 11%
Change [34]: -25%

SMILES: CN(CC/C=C/c1ccccc1)CCc1c[nH]cn1
Activity [1]: Blocked
Activity [26]: Not blocked

SMILES: c1coc(CNCCCc2c[nH]cn2)c1
C20 [3]: 33 uM l-1

EC50 [18]: Not reached
EC50 [20, 40]: 50.6 µM
SMILES: CCCCCCC(=O)NCCc1c[nH]cn1
ED50 [8]: 5.9 mg/kg
Change [35]: 160%
Change [36]: 197%
Change [37]: 41%
Activity [2]: Blocked
C20 [3]: 7.3 uM l-1
dP/dt [15]: 146
Activity [19]: Not blocked
Change [38]: 33%

SMILES: Cc1[nH]cnc1CCNCCN
C20 [5]: Not reached

SMILES: O=C(NCCNCCc1c[nH]cn1)c1ccccc1
C20 [3]: >66 uM l-1

SMILES: c1coc(CNCCc2c[nH]cn2)c1
Activity [1]: Blocked
C20 [3]: 27 uM l-1

SMILES: C(=C\c1ccccc1)/CCNCCc1c[nH]cn1
Activity [39]: Blocked
C20 [3]: 14 uM l-1 and 21 uM l-1

SMILES: CC(CCc1ccc(O)cc1)N(C)CCc1c[nH]cn1 (centres undefined)
Activity [1]: Blocked
ED50 [21]: inactive
Change [13]: 39%
Activity [26]: Not blocked
C20 [3]: 0.13 uM l-1 and 0.16 uM l-1
Change [14]: 22%
dP/dt [15]: 29
Change [17]: 5%
EC50 [18]: Not reached
EC50 [20]: 128 uM l-1
